Data from ChEMBL document CHEMBL5696442, “Discovery of type II inhibitors of TGFβ-activated kinase 1 (TAK1) and mitogen-activated protein kinase kinase kinase kinase 2 (MAP4K2)” (J Med Chem, 2015).

Legend:
Format in all cases: cell-based
[1] = target: Mitogen-activated protein kinase kinase kinase 4 (Homo sapiens) (UniProt Q9Y6R4); test: Inhibition of MAP3K4 Lys2 labeling site in human A-375 cells at 0.5 uM by KiNativ Profiling analysis relative to control
[2] = target: Calcium/calmodulin-dependent protein kinase type 1 (Homo sapiens) (UniProt Q14012); test: Inhibition of CaMK1a Lys1 labeling site in human A-375 cells at 0.5 uM by KiNativ Profiling analysis relative to control
Chain of Calcium/calmodulin-dependent protein kinase type 1 (Homo sapiens) (Q14012 whole entry, looked up): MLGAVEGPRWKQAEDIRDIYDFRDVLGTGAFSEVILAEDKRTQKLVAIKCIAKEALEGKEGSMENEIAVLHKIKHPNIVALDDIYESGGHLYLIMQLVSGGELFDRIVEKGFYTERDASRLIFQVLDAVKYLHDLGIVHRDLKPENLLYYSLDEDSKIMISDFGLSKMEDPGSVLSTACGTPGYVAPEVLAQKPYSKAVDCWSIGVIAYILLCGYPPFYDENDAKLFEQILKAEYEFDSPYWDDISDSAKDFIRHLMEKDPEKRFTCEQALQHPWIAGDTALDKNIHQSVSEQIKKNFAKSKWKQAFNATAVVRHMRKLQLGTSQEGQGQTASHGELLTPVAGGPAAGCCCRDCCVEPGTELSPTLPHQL
In short: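 Intact A375 melanoma cells were treated with compound at 5 or 0.5 μM, then lysed. Lysate kinases were labeled with a lysine-reactive ATP or ADP-biotin probe (KiNativ). Inhibition is read as protection of each kinase labeling site from probe labeling.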

[3] = target: T1, Serine/threonine-protein kinase Nek9 (Homo sapiens) (UniProt Q8TD19); test: Inhibition of NEK9 Lys1 labeling site harbouring RTEDDSLVVWKEVDLTR in human A-375 cells at 0.5 uM by KiNativ Profiling analysis relative to control
T1 sequence (whole entry): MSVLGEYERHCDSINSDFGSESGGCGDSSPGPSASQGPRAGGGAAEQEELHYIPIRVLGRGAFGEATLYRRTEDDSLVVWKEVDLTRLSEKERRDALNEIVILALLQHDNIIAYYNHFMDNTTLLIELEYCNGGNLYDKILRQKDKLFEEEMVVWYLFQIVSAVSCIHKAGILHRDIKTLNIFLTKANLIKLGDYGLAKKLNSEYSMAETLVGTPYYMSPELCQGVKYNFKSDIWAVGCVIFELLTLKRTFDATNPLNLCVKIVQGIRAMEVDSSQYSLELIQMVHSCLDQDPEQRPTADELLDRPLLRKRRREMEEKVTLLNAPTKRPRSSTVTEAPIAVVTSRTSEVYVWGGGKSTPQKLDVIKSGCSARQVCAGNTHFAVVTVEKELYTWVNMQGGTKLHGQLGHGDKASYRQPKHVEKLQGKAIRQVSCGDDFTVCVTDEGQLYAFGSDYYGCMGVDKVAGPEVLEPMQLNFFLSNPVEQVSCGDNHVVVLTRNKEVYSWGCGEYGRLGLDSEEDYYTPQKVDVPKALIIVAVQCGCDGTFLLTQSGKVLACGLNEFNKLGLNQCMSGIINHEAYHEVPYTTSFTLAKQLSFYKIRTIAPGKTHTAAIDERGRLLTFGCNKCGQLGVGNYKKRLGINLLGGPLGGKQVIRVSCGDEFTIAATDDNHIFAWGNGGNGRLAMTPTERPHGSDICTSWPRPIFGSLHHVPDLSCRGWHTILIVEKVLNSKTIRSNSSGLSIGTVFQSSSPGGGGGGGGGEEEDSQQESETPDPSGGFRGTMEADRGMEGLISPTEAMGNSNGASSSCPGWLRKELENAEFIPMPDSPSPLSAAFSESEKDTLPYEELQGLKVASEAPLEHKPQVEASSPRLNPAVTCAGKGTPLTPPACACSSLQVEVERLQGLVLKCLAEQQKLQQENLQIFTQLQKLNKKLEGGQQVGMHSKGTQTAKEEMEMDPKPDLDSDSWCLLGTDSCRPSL

[4] = target: STE20-like serine/threonine-protein kinase (Homo sapiens) (UniProt Q9H2G2); test: Inhibition of SLK Lys1 labeling site in human A-375 cells at 0.05 uM by KiNativ Profiling analysis relative to control
Chain of STE20-like serine/threonine-protein kinase (Homo sapiens) (Q9H2G2 whole entry, looked up): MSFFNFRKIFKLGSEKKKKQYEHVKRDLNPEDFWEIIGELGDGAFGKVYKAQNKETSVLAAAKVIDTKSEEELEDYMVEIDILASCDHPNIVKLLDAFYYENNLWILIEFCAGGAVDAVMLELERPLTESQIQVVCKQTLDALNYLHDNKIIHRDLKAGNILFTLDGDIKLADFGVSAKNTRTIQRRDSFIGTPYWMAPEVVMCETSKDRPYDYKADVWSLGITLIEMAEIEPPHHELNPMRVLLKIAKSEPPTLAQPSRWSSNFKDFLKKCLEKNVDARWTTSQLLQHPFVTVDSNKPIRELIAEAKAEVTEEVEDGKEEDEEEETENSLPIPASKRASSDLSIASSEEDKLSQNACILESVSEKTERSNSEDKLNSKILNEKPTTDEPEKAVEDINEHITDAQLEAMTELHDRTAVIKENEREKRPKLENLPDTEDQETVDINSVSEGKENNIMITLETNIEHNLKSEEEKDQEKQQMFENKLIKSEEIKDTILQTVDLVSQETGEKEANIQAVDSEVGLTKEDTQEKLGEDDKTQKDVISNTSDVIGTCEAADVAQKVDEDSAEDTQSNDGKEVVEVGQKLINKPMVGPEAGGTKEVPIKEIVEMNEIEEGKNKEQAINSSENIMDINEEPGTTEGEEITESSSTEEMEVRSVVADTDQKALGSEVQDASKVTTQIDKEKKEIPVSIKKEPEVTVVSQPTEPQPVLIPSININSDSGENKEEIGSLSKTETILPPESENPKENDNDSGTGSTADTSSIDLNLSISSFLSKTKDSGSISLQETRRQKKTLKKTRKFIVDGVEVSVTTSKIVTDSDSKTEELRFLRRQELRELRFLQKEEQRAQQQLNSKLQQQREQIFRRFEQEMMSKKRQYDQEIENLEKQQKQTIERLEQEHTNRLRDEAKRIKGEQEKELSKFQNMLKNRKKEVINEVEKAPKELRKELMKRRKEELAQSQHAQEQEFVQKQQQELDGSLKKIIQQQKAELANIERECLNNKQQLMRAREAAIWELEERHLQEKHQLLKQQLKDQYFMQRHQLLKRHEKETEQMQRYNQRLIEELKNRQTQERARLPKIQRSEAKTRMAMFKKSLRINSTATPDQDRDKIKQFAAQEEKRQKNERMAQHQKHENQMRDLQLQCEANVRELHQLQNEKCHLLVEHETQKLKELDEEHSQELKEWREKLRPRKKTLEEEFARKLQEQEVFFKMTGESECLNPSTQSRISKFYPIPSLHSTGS

[5] = target: T2, Serine/threonine-protein kinase TBK1 (Homo sapiens) (UniProt Q9UHD2); test: Inhibition of TBK1 Lys1 labeling site in human A-375 cells at 5 uM by KiNativ Profiling analysis relative to control
T2 sequence (whole entry): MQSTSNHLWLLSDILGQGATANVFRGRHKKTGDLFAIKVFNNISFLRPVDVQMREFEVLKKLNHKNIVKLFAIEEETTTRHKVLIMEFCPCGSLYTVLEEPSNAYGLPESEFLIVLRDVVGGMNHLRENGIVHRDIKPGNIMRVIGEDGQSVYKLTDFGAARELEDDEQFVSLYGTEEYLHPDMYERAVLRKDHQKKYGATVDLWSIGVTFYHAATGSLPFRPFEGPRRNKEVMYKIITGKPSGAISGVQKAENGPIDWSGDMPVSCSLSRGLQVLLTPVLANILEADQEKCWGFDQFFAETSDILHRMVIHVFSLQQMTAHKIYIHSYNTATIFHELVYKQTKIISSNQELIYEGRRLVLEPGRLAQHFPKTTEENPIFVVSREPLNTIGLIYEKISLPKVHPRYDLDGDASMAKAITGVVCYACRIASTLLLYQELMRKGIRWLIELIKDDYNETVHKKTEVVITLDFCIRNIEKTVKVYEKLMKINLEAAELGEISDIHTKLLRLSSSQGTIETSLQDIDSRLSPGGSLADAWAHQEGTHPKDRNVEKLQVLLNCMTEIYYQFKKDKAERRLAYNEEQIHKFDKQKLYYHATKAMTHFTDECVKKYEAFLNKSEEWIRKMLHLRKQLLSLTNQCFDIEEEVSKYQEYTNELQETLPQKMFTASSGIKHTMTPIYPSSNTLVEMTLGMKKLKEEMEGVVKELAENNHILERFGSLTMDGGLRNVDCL

Chain of Mitogen-activated protein kinase kinase kinase 4 (Homo sapiens) (Q9Y6R4 whole entry): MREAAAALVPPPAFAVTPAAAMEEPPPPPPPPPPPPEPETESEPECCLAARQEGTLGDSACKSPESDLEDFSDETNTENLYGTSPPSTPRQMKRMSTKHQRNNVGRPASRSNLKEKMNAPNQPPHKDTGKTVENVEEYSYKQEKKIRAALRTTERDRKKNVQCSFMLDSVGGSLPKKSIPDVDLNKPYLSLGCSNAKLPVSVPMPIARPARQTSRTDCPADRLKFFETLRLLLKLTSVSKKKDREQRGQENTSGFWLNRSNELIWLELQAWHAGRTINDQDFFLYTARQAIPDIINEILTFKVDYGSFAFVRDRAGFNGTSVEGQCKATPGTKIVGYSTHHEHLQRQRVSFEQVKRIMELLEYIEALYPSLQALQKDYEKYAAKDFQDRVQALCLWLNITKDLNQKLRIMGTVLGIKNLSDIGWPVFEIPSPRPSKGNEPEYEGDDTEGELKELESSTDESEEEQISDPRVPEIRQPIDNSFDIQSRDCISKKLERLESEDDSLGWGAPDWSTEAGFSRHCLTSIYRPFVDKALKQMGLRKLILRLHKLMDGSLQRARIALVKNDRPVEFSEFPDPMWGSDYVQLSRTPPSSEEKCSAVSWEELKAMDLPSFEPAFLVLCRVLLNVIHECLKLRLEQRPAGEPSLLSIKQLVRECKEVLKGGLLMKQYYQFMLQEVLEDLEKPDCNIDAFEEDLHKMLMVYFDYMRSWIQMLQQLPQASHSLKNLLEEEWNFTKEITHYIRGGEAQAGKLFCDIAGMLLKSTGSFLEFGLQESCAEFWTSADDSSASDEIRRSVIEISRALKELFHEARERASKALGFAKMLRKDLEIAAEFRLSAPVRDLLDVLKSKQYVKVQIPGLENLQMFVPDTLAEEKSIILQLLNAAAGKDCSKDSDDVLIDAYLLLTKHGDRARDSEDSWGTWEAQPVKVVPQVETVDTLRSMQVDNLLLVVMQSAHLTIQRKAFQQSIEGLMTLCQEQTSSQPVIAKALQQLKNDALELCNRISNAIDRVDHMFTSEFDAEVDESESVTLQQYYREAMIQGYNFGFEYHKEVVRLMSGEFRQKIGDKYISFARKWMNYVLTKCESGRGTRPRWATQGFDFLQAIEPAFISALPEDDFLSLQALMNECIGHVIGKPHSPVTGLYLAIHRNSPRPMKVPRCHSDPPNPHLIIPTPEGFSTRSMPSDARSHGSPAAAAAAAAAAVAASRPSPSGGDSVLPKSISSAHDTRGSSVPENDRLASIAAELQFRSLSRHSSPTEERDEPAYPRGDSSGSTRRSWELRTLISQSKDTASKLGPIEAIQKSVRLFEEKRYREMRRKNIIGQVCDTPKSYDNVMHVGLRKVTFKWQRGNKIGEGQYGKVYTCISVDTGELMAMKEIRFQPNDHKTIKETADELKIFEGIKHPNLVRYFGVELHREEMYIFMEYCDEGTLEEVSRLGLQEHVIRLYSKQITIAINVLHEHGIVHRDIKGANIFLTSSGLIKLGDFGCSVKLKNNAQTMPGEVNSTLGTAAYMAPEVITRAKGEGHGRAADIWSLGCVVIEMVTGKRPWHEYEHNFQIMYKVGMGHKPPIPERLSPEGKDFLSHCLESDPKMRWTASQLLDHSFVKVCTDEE

CCN1CCN(Cc2ccc(NC(=O)c3ccc(C)c(Oc4ccnc5[nH]ccc45)c3)cc2C(F)(F)F)CC1 showed an inhibition [1] of 1.2%, an inhibition [2] of 67% and an inhibition [3] of 13.9%. It also gave an inhibition [4] of 13% and an inhibition [5] of 13.2%.

With CCN1CCN(Cc2ccc(NC(=O)c3ccc(C)c(/C=C/c4cnc5[nH]ccc5c4OC)c3)cc2C(F)(F)F)CC1 the inhibition [1] was -4.4%, the inhibition [2] was 37% and the inhibition [3] was 7%. It also gave an inhibition [4] of 2.2% and an inhibition [5] of 42.7%.
